Measured values from ChEMBL document CHEMBL3627695, “1-Benzyl-2-methyl-3-indolylmethylene barbituric acid derivatives: Anti-cancer agents that target nucleophosmin 1 (NPM1)” (Bioorg Med Chem, 2015).
Activity calls are given as the source filed them. No cut-off for these calls is given here.

Assays:
[1] = (§1) Anticancer activity against human OCI-AML3 cells expressing mutant NPM1 assessed as apoptosis for 48 hrs by annexin-V and TO-PRO3 staining based flow cytometry; format: functional, cell-based; conditions: OCI-AML-3, 48 h
Procedure, shortened: (§2)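 OCI-AML3 cells (NPM1c+) in logarithmic growth, passaged 2–3 times weekly. Cells were exposed to the indicated compound concentrations for 48 hr, then stained with annexin V and TO-PRO 3. Percent apoptotic cells was read by flow cytometry. AP50 is the concentration at which 50% of cells undergo apoptosis.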

OCI-AML-3 = assay: as §1; format: functional, cell-based; procedure, shortened: as §2

Row | SMILES | AC50 [1] [µM] | Activity (OCI-AML-3)
1 | Cc1c(C=C2C(=O)NC(=S)NC2=O)c2ccccc2n1Cc1ccc(Br)cc1 | 3.3 | Dose-dependent effect
2 | Cc1c(C=C2C(=O)NC(=O)NC2=O)c2ccccc2n1Cc1ccccc1 |  | inactive
3 | COC(=O)c1ccc(Cn2c(C)c(C=C3C(=O)NC(=O)NC3=O)c3ccccc32)cc1 |  | inactive
4 | N#Cc1ccc(Cn2cc(C=C3C(=O)NC(=O)NC3=O)c3ccccc32)cc1 | > 20 | 
5 | Cc1c(C=C2C(=O)NC(=O)NC2=O)c2ccccc2n1Cc1ccc(Br)cc1 |  | inactive
